Source: PubChem
A selection: hits, their analogues and other compounds. The true share with any hit is near 2.9%.
OX1R antag-1: antagonists of human orexin 1 receptor (OX1R); Orexin/Hypocretin receptor type 1 (Homo sapiens), O43613; inhibition, % at 6.6 µM; 330,000 tested, 1.8% active; OX1R-expressing cells, FRET antagonist read-out; AID 485270, 2010; in the data active = inhibition mostly above about 38%, no sharp cut-off; inactive = mostly below about 40%
Target sequence (O43613 whole entry, looked up): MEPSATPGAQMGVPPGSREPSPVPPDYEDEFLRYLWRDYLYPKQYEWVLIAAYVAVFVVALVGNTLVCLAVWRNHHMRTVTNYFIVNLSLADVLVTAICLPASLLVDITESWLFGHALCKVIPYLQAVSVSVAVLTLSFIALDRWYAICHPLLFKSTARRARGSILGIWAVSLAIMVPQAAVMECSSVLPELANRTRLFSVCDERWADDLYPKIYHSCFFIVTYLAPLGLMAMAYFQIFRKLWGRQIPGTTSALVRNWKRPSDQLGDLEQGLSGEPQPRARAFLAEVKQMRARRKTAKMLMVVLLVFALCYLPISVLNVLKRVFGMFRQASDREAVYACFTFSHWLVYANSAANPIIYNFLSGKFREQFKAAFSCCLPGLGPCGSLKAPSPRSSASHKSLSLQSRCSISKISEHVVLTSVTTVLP
M1 PAM parental: nonselective calcium activators in parental CHO-K1 cells, primary screen, counter-screen for M1 PAM project, cell-based, Fluo-8 calcium fluorescence, full deck, 1536-well | 360,000 tested, 0.02% active | ATP EC20; 0% at ATP EC20, 100% at ATP max | activation, % at 3 µM;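 active = activation above the run cutoff, the mean activation of all test compounds plus 3 SD, cut at about 40% in these data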;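 note: peak over basal fluorescence ratio in a 140 s read after ATP addition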
CHO-K1 Ca ag: counter-screen for M1 agonists: effect in parental CHO-K1 cells; Fluo-8 calcium fluorescence; scaled to maximal ATP response, vehicle zero; activation, % at 3 µM; AID 602248, 2012; 360,000 tested, 0.48% active; in the data active = activation above about 15%;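 note: untransfected CHO-K1 host cells lacking M1 receptor as counterscreen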
OX1R antag-2: OX1R (HCRTR1) antagonists, primary screen, fluorescence, CHO/OX1R cells, Fluo-8 calcium, orexin A | inhibition, % at 5 µM | Orexin/Hypocretin receptor type 1 (Homo sapiens), O43613 | 330,000 tested, 0.43% active | Fluo-8 calcium fluorescence;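 active = inhibition above its plate's threshold, mean inhibition of all tested compounds on the plate plus 3 SD, cut at about 37% in these data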
CHO-K1 Ca antag: nonselective inhibitor or artifact in parental CHO-K1 cells | ATP-induced calcium, Fluo-8 fluorescence | inhibition, % at 3 µM | 360,000 tested, 0.6% active | AID 602250;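 active = inhibition above a per-plate cutoff, the plate's mean sample inhibition plus 3 SD, cut at about 24% in these data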
CHO parental Ca: ATP-evoked calcium signal inhibitors, parental CHO, primary screen, counter-screen for OX1R antagonist project, cell-based, fluorescence, Fluo-8 calcium dye | AID 463079, 2010 | inhibition, % at 5.6 µM | parental CHO-K1, ATP-induced calcium, Fluo-8 fluorescence | 330,000 tested, 0.63% active;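 active = inhibition above that plate's mean sample inhibition plus 3 SD, cut at about 26% in these data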
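test system = CHO parental line | reagent = ATP stimulus | measured by = intracellular calcium via Fluo-8 no-wash fluorescent dye | control set = ATP and no-ATP DMSO wells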
Of the large screens only hits and unclear results are named; the others gave an inactive call.

CCN(CC)S(=O)(=O)c1ccc2c(c1)nc(SCC(=O)N(C)C1CCS(=O)(=O)C1)n2CC (centres undefined)	none
CCOC(=O)COn1c(=O)c(-c2ccc(OC)c(OC)c2)[n+]([O-])c2ccccc21	OX1R antag-1 51 (no result: M1 PAM parental, CHO-K1 Ca ag, CHO-K1 Ca antag)
COc1ccc(-c2noc(CCCC(=O)NC3CCCC3)n2)cc1	none
CSc1nnc2c(n1)OC(c1ccccn1)N(C(C)=O)c1ccccc1-2 (centres undefined)	none
O=C1NC2(c3ccccc3)NC(=O)NC2(c2ccccc2)N1 (centres undefined)	none (no result: OX1R antag-1, OX1R antag-2, CHO parental Ca)
COc1cccc(NC(=O)CN(C)C(=O)CSCC(=O)Nc2ccc(C)cc2)c1	OX1R antag-1 30
Cc1c(N/N=C(\C#N)C(=O)c2ccc(Cl)cc2)c(=O)n(-c2ccccc2)n1C	none
COc1ccc(N/N=C(\C#N)C(N)=O)cc1	none
COC(C/C=C/C(=O)[C@H](C)OCc1ccccc1)OC	none
Cc1ccc(C(C(=O)NCc2ccc(F)cc2)N(CCCO)C(=O)C2COc3ccccc3O2)o1 (centres undefined)	CHO-K1 Ca ag 19.4
O=C(NCC(c1ccco1)N1CCN(c2ccccc2)CC1)C(=O)NC1CCCCC1 (centres undefined)	none
Oc1ccccc1N=Cc1c(O)ccc2oc3c(c12)CCCC3	CHO-K1 Ca ag 16
CCCC(=O)NC(=S)Nc1ccc(N2CCN(C(=O)c3cccs3)CC2)cc1	CHO-K1 Ca ag 15
COc1cc(CNn2c(C)n[nH]c2=S)cc(Cl)c1OCc1ccc(F)cc1	OX1R antag-2 45, CHO parental Ca 35
CCOc1ccc(-c2n[nH]c(C)c2Oc2ccc(OC)cc2)c(O)c1	CHO-K1 Ca antag 24
CN(CC(=O)Nc1cccc(F)c1)C(=O)c1ccc2c(c1)CC(c1ccccc1)OC2=O (centres undefined)	none (no result: OX1R antag-1, OX1R antag-2, CHO parental Ca)
O=C(CSc1cn(CCNC(=O)c2cccs2)c2ccccc12)NCc1ccccc1	OX1R antag-1 41
Cc1cccc(Cn2c(=O)n(Cc3ccco3)c(=O)c3ccccc32)c1	none
CSc1nc(C)cc(OCCNS(=O)(=O)c2cc(C)ccc2C)n1	OX1R antag-1 71
O=C(N/N=C/C=C\c1cccc([N+](=O)[O-])c1)c1cccnc1	OX1R antag-1 36
CCCn1c(N)c(N(CCOC)C(=O)c2cc3ccccc3cc2OC)c(=O)[nH]c1=O	none
Cc1nnsc1C(=O)NC(C)c1ccccc1 (centres undefined)	CHO-K1 Ca ag 21
c1ccc(Nc2cccc3ccccc23)cc1	none
Cc1ccc(C(=O)N/C(=C/c2cccnc2)C(=O)N2CCCCCC2)cc1	CHO-K1 Ca antag 47
CC1CCC2(CC1)NC(=O)N(CC(=O)c1ccc(CNC(=O)C(C)(C)C)s1)C2=O (centres undefined)	OX1R antag-1 35
COc1cc(-c2noc(C)c2C(=O)NCCCn2ccnc2)cc(OC)c1OC	none
CN(C)S(=O)(=O)c1cccc(C(=O)OCC(=O)Nc2sccc2C(N)=O)c1	CHO-K1 Ca ag 20.9
Cc1cc(C)cc(CC(=O)N2CCC2(C)C(=O)NS(=O)(=O)c2cc(C)ccc2F)c1 (centres undefined)	none (no result: OX1R antag-1, OX1R antag-2, CHO parental Ca)
CCCCNS(=O)(=O)c1ccc2nc(SCC(=O)Nc3sccc3C#N)[nH]c2c1	OX1R antag-1 76, OX1R antag-2 54, CHO parental Ca 47
CC(Oc1ccccc1)C(=O)N1CCc2ccccc2C1 (centres undefined)	none
CCCCN1C(=O)C(CC(=O)NC2CCCC2)CC(C(=O)N(C(C)C)C(C)C)=C1C (centres undefined)	none (no result: OX1R antag-1, OX1R antag-2, CHO parental Ca)
O=C(CNS(=O)(=O)c1ccc(Br)s1)NCc1ccc(F)cc1	none
COCC1CCN(C(=O)c2cc(COc3ccc4ncccc4c3)on2)CC1	CHO parental Ca 42.4
Cc1ccc2nc3c(cc(C(=O)NCCN4CCOCC4)c(=N)n3CCCN3CCOCC3)c(=O)n2c1	OX1R antag-1 71
O=[N+]([O-])c1cccc(S(=O)(=O)NCCCN2CCOCC2)c1	none
O=C(NCCOc1ccccc1)c1cc([N+](=O)[O-])ccc1N1CCOCC1	none
CCCCOc1ccc(C(=O)Nc2cccc(-n3cnnn3)c2)cc1OC	none
O=C(Cc1ccc(Cl)cc1Cl)Nc1ccncc1Cl	CHO parental Ca 31
Nc1nc(Cl)cc(NCCc2ccc(O)cc2)n1	none
COc1cccc(-c2nc(CS(=O)(=O)CC(=O)Nc3ccccc3Cl)c(C)o2)c1	OX1R antag-1 51
CC1CCC(NC(=O)COC(=O)CSc2ccc(C(N)=O)cc2[N+](=O)[O-])CC1 (centres undefined)	none
CC(NC(=O)COC(=O)c1ccc2c(=O)n3c(nc2c1)CCCCC3)c1ccc(F)cc1 (centres undefined)	none (no result: OX1R antag-1, OX1R antag-2, CHO parental Ca)
CC(C)CN(C(=O)COC(=O)CCCc1c[nH]c2ccccc12)c1c(N)n(Cc2ccccc2)c(=O)[nH]c1=O	none
COc1ccc(C2OC3=C(Nc4cc(C)c(C)cc4N3)C2=O)cc1 (centres undefined)	none
O=C1C(Cl)=C(NS(=O)(=O)c2ccc([N+](=O)[O-])cc2)C(=O)c2ccccc21	OX1R antag-1 45
COc1ccc(CN2CCC2(C)C(=O)NCc2ccc3c(c2)OCO3)c2ccccc12 (centres undefined)	none (no result: OX1R antag-1, OX1R antag-2, CHO parental Ca)
Cc1ccc(NC(=O)CN2C(=O)NC(C)(CC(C)C)C2=O)c(Br)c1 (centres undefined)	none
COc1cc(NC(=O)c2ccccc2-c2ccccc2)cc(OC)c1	OX1R antag-1 56.9
COC(=O)c1sccc1NC(=O)Nc1ccc(C)c(C)c1	none (no result: OX1R antag-1, OX1R antag-2, CHO parental Ca)
CCCCSc1nc(C)cc(C)c1S(=O)(=O)c1ccccc1C	CHO parental Ca 39
COc1cc(/C=C2/SC(=S)N(Cc3ccccc3)C2=O)ccc1OCC(=O)O	none
CN(C)S(=O)(=O)n1cc(/C=C(\NC(=O)c2ccccc2)C(=O)N2CCCC2)c2ccccc21	none
COc1ccc(-c2cc(N)n(S(=O)(=O)Cc3ccccc3)n2)c(OC)c1	OX1R antag-1 61
